Publication PMC4181337 (Metallomics : integrated biometal science, 2013)
Values joined by “and” are separate entries in the source; they are usually repeats but may differ in a detail not shown here. Equal values may be shown once.

Tests used:
human red blood cells = conditions: inhibitor of the general anion transporter; cited from earlier work
[1] = Beagle dog, intravenous, radiolabeled; cited from earlier work
[2] = Serum total V pharmacokinetics; type: in vivo, human
In short: (§1)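 Diabetic patients were dosed with oral VOSO4 for forty days, followed by a sixteen-day washout, with periodic blood sampling. Total V was measured by GFAAS against a same-day standard curve; serum was run directly and whole blood after extra preparation. Decline was fitted to a one-compartment first-order model using the last dosing day plus three later points, giving k and half time. Accumulation was fitted using the washout k. AUC in (ng/mL)days was calculated for the exposure and decline phases.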

[3] = Whole blood total V pharmacokinetics; type: in vivo, human
In short: as §1

[4] = 24 hour urinary V clearance at steady state; type: in vivo, human
In short: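 Type 2 diabetic patients took VOSO4 orally as tablets with meals, 3 per day, for six weeks. 24 hour urine was collected at steady state, with one to three collections per patient. Urine was analysed directly for total V by Zeeman-corrected GFAAS against a standard curve run the same day. Steady-state urinary V output was taken as the minimum amount absorbed.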

[5] = test system: patients with type 2 diabetes; type: in vivo, human
In short: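 Patients took placebo, then oral VOSO4 tablets with meals (3/day) for six weeks. They self-monitored blood glucose before meals and at bedtime daily, reported as weekly averages. Two-step euglycemic-hyperinsulinemic clamps were run before and after treatment: overnight low-dose insulin to normalise glucose, then primed-continuous insulin at 0.5 and then 1.0 mU/kg/min, 2 h each. Glucose was checked every 5 min with variable glucose infusion. M was normalised to body mass.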

[6] = test system: patients with type 2 diabetes; experiment: Adverse symptoms reported during the clinical study; type: in vivo, human; conditions: doses of V used in this clinical study; not severe enough to drop subjects
[7] = test system: patients with type 2 diabetes; conditions: two higher dose groups (50, 100 mg V), six weeks; cited from earlier work
[8] = 25 mg V/day oral as VOSO4, 6 weeks, group mean
[9] = 25 mg V/day oral as VOSO4, group mean
[10] = 50 mg V/day oral as VOSO4, 6 weeks, group mean ± SD
[11] = 50 mg V/day oral as VOSO4, 6 weeks, individual patient
[12] = 50 mg V/day oral as VOSO4, exposure and decline phases, individual patient
[13] = 50 mg V/day oral as VOSO4, group mean ± SD
[14] = 100 mg V/day oral as VOSO4, 6 weeks, group mean ± SD
[15] = 100 mg V/day oral as VOSO4, 6 weeks, individual patient
[16] = 100 mg V/day oral as VOSO4, exposure and decline phases, individual patient
[17] = 100 mg V/day oral as VOSO4, group mean ± SD
[18] = patients taking 100 mg V per day
[19] = of the 8 patients receiving 100 mg V/day

CC(=O)/C=C(/C)[O-].CC(=O)/C=C(/C)[O-].[O]=[V+2] [VO(acac)2]
uptake by human red blood cells in the presence of DIDS (human red blood cells): no change

O=S(=O)([O-])[O-].[O]=[V+2] [vanadyl]
half time of single exponential decline (majority of the dose) [1]: 24 h

O=S(=O)([O-])[O-].[O]=[V+2] [vanadyl sulfate]
Pk Serum V [2, 8]: 18.9 ng/mL
SS Serum V [2, 8]: 15.4 ng/mL
Pk Serum V ([2]; 25 mg V/day oral as VOSO4, 6 weeks, individual patient): 16.7 ng/mL and 21.1 ng/mL
Ser V t1/2 [2, 9]: 64.8 h
Pk Serum V [2, 10]: 81.7 ± 40 ng/mL and 81.7 ± 40.5 ng/mL
SS Serum V [2, 10]: 63.1 ± 37.8 ng/mL
Pk Serum V [2, 11]: 125 ng/mL and 87.0 ng/mL and 114 ng/mL and 30.2 ng/mL and 51.7 ng/mL
AUC Serum V [2, 12]: 3538 (ng/mL)days and 1747 (ng/mL)days and 3894 (ng/mL)days and 946 (ng/mL)days and 617 (ng/mL)days
AUC Serum V [2, 13]: 2149 ± 1494 (ng/mL)days
Ser V t1/2 [2, 13]: 113 ± 38.4 h
ratio of serum AUC to whole blood AUC, mean value ([2]; 50 mg dose group): 1.07±0.86 (ng/mL)days
Pk Serum V [2, 14]: 319 ± 268 ng/mL
SS Serum V [2, 14]: 314 ± 178 ng/mL
Pk Serum V [2, 15]: 252 ng/mL and 227 ng/mL and 423 ng/mL and 906 ng/mL and 213 ng/mL and 368 ng/mL and 144 ng/mL
AUC Serum V [2, 16]: 8695 (ng/mL)days and 8328 (ng/mL)days and 15779 (ng/mL)days and 26713 (ng/mL)days and 8041 (ng/mL)days and 11412 (ng/mL)days and 4781 (ng/mL)days
AUC Serum V [2, 17]: 11965 ± 7340 (ng/mL)days
Ser V t1/2 [2, 17]: 110 ± 60 h
ratio of serum AUC to whole blood AUC, mean value ([2]; 100 mg dose group): 1.65±0.32 (ng/mL)days
fold increase in steady state serum V concentration ([2]; 25 to 50 mg dose groups): 4 fold
fold increase in steady state serum V concentration ([2]; 50 to 100 mg dose groups): 5 fold
Pk Blood V [3, 10]: 85 ± 54 ng/mL
SS Blood V [3, 10]: 65 ± 39 ng/mL
Pk Blood V [3, 11]: 163 ng/mL and 26 ng/mL and 109 ng/mL and 50 ng/mL and 75 ng/mL
Bld V t1/2 ([3]; 50 mg V/day oral as VOSO4, decline phase, individual patient): 240 h and 69.6 h and 106 h and 93.6 h and 161 h
AUC Blood V [3, 12]: 3762 (ng/mL)days and 701 (ng/mL)days and 3474 (ng/mL)days and 2025 (ng/mL)days and 1788 (ng/mL)days
AUC Blood V [3, 13]: 2351 ± 1264 (ng/mL)days
Bld V t1/2 [3, 13]: 134 ± 67.2 h
Pk Blood V [3, 14]: 201 ± 200 ng/mL
SS Blood V [3, 14]: 205 ± 164 ng/mL
Pk Blood V [3, 15]: 136 ng/mL and 132 ng/mL and 264 ng/mL and 654 ng/mL and 95 ng/mL and 225 ng/mL
Bld V t1/2 ([3]; 100 mg V/day oral as VOSO4, decline phase, individual patient): 96 h and 103 h and 173 h and 146 h and 50.4 h and 72 h and 209 h
AUC Blood V [3, 16]: 5648 (ng/mL)days and 5863 (ng/mL)days and 10552 (ng/mL)days and 20245 (ng/mL)days and 3741 (ng/mL)days and 6998 (ng/mL)days and 2341 (ng/mL)days
AUC Blood V [3, 17]: 7912 ± 6023 (ng/mL)days
Bld V t1/2 [3, 17]: 122 ± 57.6 h
Mean Urine [V] at Steady State [4, 9]: 54 ng/mL
Mean Urine [V] at Steady State ([4]; 25 mg V/day oral as VOSO4, individual patient): 60 ng/mL and 47 ng/mL
24 hour urinary V output at steady state ([4]; 50 mg V group, oral vanadyl sulfate): 0.18 ± 0.24 mg
Mean Urine [V] at Steady State [4, 13]: 59 ± 80 ng/mL
Mean Urine [V] at Steady State ([4]; 50 mg V/day oral as VOSO4, individual patient): 215 ng/mL and 29 ng/mL and 165 ng/mL and 18 ng/mL and 22 ng/mL
24 hour urinary V output at steady state ([4]; 100 mg V group, oral vanadyl sulfate): 0.97 ± 0.84 mg
Mean Urine [V] at Steady State [4, 17]: 654 ± 705 ng/mL
Mean Urine [V] at Steady State ([4]; 100 mg V/day oral as VOSO4, individual patient): 412 ng/mL and 468 ng/mL and 457 ng/mL and 2199 ng/mL and 207 ng/mL and 703 ng/mL and 135 ng/mL
absorbed fraction of the administered V ([4]; 16 type 2 diabetic patients, oral vanadyl sulfate): about 1%
absorption of the administered dose ([4]; 50 and 100 mg V groups, estimated from steady state urinary output): ≤ 1%
V excreted [4, 18]: approximately 1 mg V per day
absorption of V entering the GI tract [4, 18]: 1%
absorption of V, of the daily dose ([4]; three doses of V used (25, 50, 100 mg/day)): less than 1%
patients with improved responses for all three variables ([5]; of the 5 patients receiving 50 mg V/day): 2
patients who responded well for all three variables [5, 19]: three
patients who responded well for two variables [5, 19]: four
adverse symptoms [6]: symptoms of gastrointestinal distress
patients with improved fasting blood glucose [7]: approximately 50%

[O]=[V]([O-])([O-])[O-] [vanadate]
half time of single exponential decline (majority of the dose) [1]: 24 h
uptake by human red blood cells in the presence of DIDS (human red blood cells): blocked
